The nature of the data set: silicate ester hydrolysis rate study by 1H NMR. Format: physicochemical. The following applies: for ∼krel of hydrolysis at C2′: C2′ silicate; for ∼krel of hydrolysis at C2′ / ∼krel of hydrolysis at C7: kobs relative to that of 1d; for difference in krel, triethyl vs trioctyl silicate: 1a vs 1b (PTX) or 4a vs 4b; for ∼krel of hydrolysis at C7: C7 silicate. The method, boiled down:
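About 10 mg silicate ester in 900 μL acetone-d6, then 100 μL of 9:1 v/v D2O/TFA added and mixed. Held at 22 °C ± 1.0 °C. 1H NMR at 500 MHz (16 or 32 transients) at 8–30 time points over more than 3 half-lives. The 2′/7-methine signals of silicate and free taxane were integrated against H5. kobs came from the ln[species] vs time slope (three replicates). krel is kobs divided by that of the reference silicate.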

Consider 15 compounds from PMC3983351 (Journal of Medicinal Chemistry, 2014).

On to `CCO[Si](O[C@@H](C(=O)O[C@H]1C[C@@]2(O)[C@@H](OC(=O)c3ccccc3)[C@@H]3[C@]4(OC(C)=O)CO[C@@H]4C[C@H](O)[C@@]3(C)C(=O)[C@H](OC(C)=O)C(=C1C)C2(C)C)[C@@H](NC(=O)c1ccccc1)c1ccccc1)(OC(C)(C)C)OC(C)(C)C` [1f, 2′-O-[(Di-tert-butoxy)(ethoxy)silyl]paclitaxel], for which the “∼krel of hydrolysis at C2′” value was determined as 5.6.

Regarding “2′-(Di-tert-butoxyethoxysilyl)docetaxel [4e]”, the “∼krel of hydrolysis at C2′” value worked out at 5.0.

For `CCO[Si](OCC)(OCC)O[C@@H](C(=O)O[C@H]1C[C@@]2(O)[C@@H](OC(=O)c3ccccc3)[C@@H]3[C@]4(OC(C)=O)CO[C@@H]4C[C@H](O)[C@@]3(C)C(=O)[C@H](OC(C)=O)C(=C1C)C2(C)C)[C@@H](NC(=O)c1ccccc1)c1ccccc1` [1a, 2′-O-[(Triethoxy)silyl]paclitaxel], the “difference in krel, triethyl vs trioctyl silicate” value is reported as about 3 and the “∼krel of hydrolysis at C2′” value was determined as 18000.

Consider 2′-O-(Triethoxysilyl)docetaxel [4a], for which the “difference in krel, triethyl vs trioctyl silicate” value is reported as about 3 and the “∼krel of hydrolysis at C2′” value stood at 6500.

With `CC(=O)O[C@H]1C(=O)[C@@]2(C)[C@H]([C@H](OC(=O)c3ccccc3)[C@]3(O)C[C@H](OC(=O)[C@H](O[Si](OC(C)=O)(OC(C)(C)C)OC(C)(C)C)[C@@H](NC(=O)c4ccccc4)c4ccccc4)C(C)=C1C3(C)C)[C@]1(OC(C)=O)CO[C@@H]1C[C@@H]2O` [1g, 2′-O-(Di-tert-butoxyacetoxysilyl)paclitaxel], the “∼krel of hydrolysis at C2′” value stood at 1900.

`CCCCCCCCO[Si](OCCCCCCCC)(OCCCCCCCC)O[C@H]1C[C@H]2OC[C@@]2(OC(C)=O)[C@H]2[C@H](OC(=O)c3ccccc3)[C@]3(O)C[C@H](OC(=O)[C@H](O)[C@@H](NC(=O)c4ccccc4)c4ccccc4)C(C)=C([C@@H](OC(C)=O)C(=O)[C@]12C)C3(C)C` [3b, 7-O-(Tri-n-octyloxysilyl)paclitaxel]: the “∼krel of hydrolysis at C7” value was 450.

“2′-(Trimenthyloxysilyloxy)docetaxel [4d]”: the “∼krel of hydrolysis at C2′” value worked out at 0.88.

Turning to `CCO[Si](OCC)(OCC)O[C@H]1C[C@H]2OC[C@@]2(OC(C)=O)[C@H]2[C@H](OC(=O)c3ccccc3)[C@]3(O)C[C@H](OC(=O)[C@H](O[Si](OCC)(OCC)OCC)[C@@H](NC(=O)c4ccccc4)c4ccccc4)C(C)=C([C@@H](OC(C)=O)C(=O)[C@]12C)C3(C)C` [2a, 2′,7-Di-O-(triethoxysilyl)paclitaxel], the “∼krel of hydrolysis at C2′” value was found to be 15000 and the “∼krel of hydrolysis at C7” value is given as 2100.

For 2′-O-(Triisopropoxysilyl)docetaxel [4c], the “∼krel of hydrolysis at C2′” value was 260.

As to `CCO[Si](OCC)(OCC)O[C@H]1C[C@H]2OC[C@@]2(OC(C)=O)[C@H]2[C@H](OC(=O)c3ccccc3)[C@]3(O)C[C@H](OC(=O)[C@H](O)[C@@H](NC(=O)c4ccccc4)c4ccccc4)C(C)=C([C@@H](OC(C)=O)C(=O)[C@]12C)C3(C)C` [3a, 7-O-(Triethoxysilyl)paclitaxel], the “∼krel of hydrolysis at C7” value was determined as 2200.

`CC(=O)O[C@H]1C(=O)[C@@]2(C)[C@H]([C@H](OC(=O)c3ccccc3)[C@]3(O)C[C@H](OC(=O)[C@H](O[Si](OC4CC(C)CCC4C(C)C)(OC4CC(C)CCC4C(C)C)OC4CC(C)CCC4C(C)C)[C@@H](NC(=O)c4ccccc4)c4ccccc4)C(C)=C1C3(C)C)[C@]1(OC(C)=O)CO[C@@H]1C[C@@H]2O` (some centres unmarked) [1d, 2′-[(Trimenthyloxy)silyl]paclitaxel]: the “∼krel of hydrolysis at C2′” value is 1.0.

As to “2′-O-(Tri-n-octyloxysilyl)docetaxel [4b]”, the “∼krel of hydrolysis at C2′” value is listed as 2600.

For the compound `CC(=O)O[C@H]1C(=O)[C@]2(C)[C@@H](O[Si](OC(C)C)(OC(C)C)OC(C)C)C[C@H]3OC[C@@]3(OC(C)=O)[C@H]2[C@H](OC(=O)c2ccccc2)[C@]2(O)C[C@H](OC(=O)[C@H](O[Si](OC(C)C)(OC(C)C)OC(C)C)[C@@H](NC(=O)c3ccccc3)c3ccccc3)C(C)=C1C2(C)C` [2c, 2′,7-Di-O-(triisopropoxysilyl)paclitaxel], the “∼krel of hydrolysis at C2′” value came out at 520 and the “∼krel of hydrolysis at C7” value is listed as 46.

With `CC(=O)O[C@H]1C(=O)[C@@]2(C)[C@H]([C@H](OC(=O)c3ccccc3)[C@]3(O)C[C@H](OC(=O)[C@H](O[Si](OC(C)C)(OC(C)C)OC(C)C)[C@@H](NC(=O)c4ccccc4)c4ccccc4)C(C)=C1C3(C)C)[C@]1(OC(C)=O)CO[C@@H]1C[C@@H]2O` [1c, 2′-O-[(Triisopropoxy)silyl]paclitaxel], the “∼krel of hydrolysis at C2′” value turned out to be 570.

Regarding `CCCCCCCCO[Si](OCCCCCCCC)(OCCCCCCCC)O[C@H]1C[C@H]2OC[C@@]2(OC(C)=O)[C@H]2[C@H](OC(=O)c3ccccc3)[C@]3(O)C[C@H](OC(=O)[C@H](O[Si](OCCCCCCCC)(OCCCCCCCC)OCCCCCCCC)[C@@H](NC(=O)c4ccccc4)c4ccccc4)C(C)=C([C@@H](OC(C)=O)C(=O)[C@]12C)C3(C)C` [2b, 2′,7-Di-O-(Tri-n-octyloxysilyl)paclitaxel], the “∼krel of hydrolysis at C2′” value came out at 3800 and the “∼krel of hydrolysis at C7” value was found to be 340.
